Consider seven molecules from ChEMBL document CHEMBL2396525, “Synthesis and anti-HCMV activity of 1-[ω-(phenoxy)alkyl]uracil derivatives and analogues thereof” (Bioorg Med Chem, 2013).

Calls of active or inactive are those of the source. The rule behind the calls is not given here. A value given as a limit tells only on which side of the number the result lay.

Data set [1] concerns Human immunodeficiency virus 2. In words: Antiviral activity against HIV2 ROD infected in human CEM cells assessed as inhibition of virus-induced giant cell formation after 4 to 5 days. Format: functional, organism-based. The note with it: ISOLATE ROD, CCRF-CEM. The method in brief: (§1)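 CEM cells at about 3 × 10^5 cells/mL were infected with 100 CCID50 of HIV per mL, with compound dilutions present. They were incubated 4–5 days at 37 °C in humidified CO2, and syncytia were scored microscopically. EC50 is the concentration that inhibits giant cell formation by 50%.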

The subject of data set [2] is Human immunodeficiency virus 1. Nature of the data set: Antiviral activity against HIV1 3B infected in human CEM cells assessed as inhibition of virus-induced giant cell formation after 4 to 5 days. To be noted: CCRF-CEM. It is filed as functional, organism-based. A digest of the protocol:
as §1

The test system of another data set is Feline coronavirus. In words: Antiviral activity against Feline coronavirus. Format: functional, organism-based.
Another data set relates to Sindbis virus. In words: Antiviral activity against Sindbis virus. Format: functional, organism-based. A digest of the protocol: (§2)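 Confluent HEL, Vero, HeLa or MDCK cell cultures were inoculated with 100 CCID50 of virus alongside varying compound concentrations. Cytopathicity was scored when it reached completion in untreated virus controls. EC50 is the concentration that reduces virus-induced cytopathogenicity by 50%.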

For the next data set, the system named is Punta Toro virus. In words: Antiviral activity against Punta Toro virus. Format: functional, organism-based. The method in brief:
as §2

For the next data set, the system named is Influenza B virus. In words: Antiviral activity against Influenza B virus. It is filed as functional, organism-based. A digest of the protocol:
(§3)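 The assay was a cell-based cytopathicity inhibition test on confluent monolayers with serial compound dilutions. EC50 was the concentration that reduced virus-induced cytopathicity by 50%.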

Data set [3] relates to Mammalian orthoreovirus 1. Nature of the data set: Antiviral activity against Reovirus-1. It is filed as functional, organism-based. A digest of the protocol: as §2
The subject of data set [4] is Influenza A virus. Nature of the data set: Antiviral activity against Influenza virus A virus H3N2. Format: functional, organism-based. A digest of the protocol: as §3
A further data set deals with Human respirovirus 3. Nature of the data set: Antiviral activity against Parainfluenza virus 3. Format: functional, organism-based. A digest of the protocol: as §2
Data set [5] has as its system Influenza A virus. In words: Antiviral activity against Influenza virus A virus H1N1. It is filed as functional, organism-based. A digest of the protocol: as §3
A further data set has as its system Coxsackievirus B4. In words: Antiviral activity against Coxsackie B4 virus. It is filed as functional, organism-based. The method in brief: as §2
Data set [6] deals with Vesicular stomatitis virus. In words: Antiviral activity against Vesicular stomatitis virus. Format: functional, organism-based.
For data set [7], the system named is Respiratory syncytial virus. In words: Antiviral activity against Respiratory syncytial virus Long. It is filed as functional, organism-based. The method in brief:
as §2

A further data set has as its system Vaccinia virus. In words: Antiviral activity against Vaccinia virus Lederle. It is filed as functional, organism-based. To be noted: Orthopoxvirus vaccinia.
Data set [8] relates to Human alphaherpesvirus 3. Nature of the data set: Antiviral activity against Varicella-zoster virus YS. Format: functional, organism-based. The method in brief: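 VZV was assayed by plaque formation. Confluent cell cultures received 10 or 100 PFU with varying compound concentrations, and plaques were recorded once complete in untreated infected controls. EC50 is the concentration that reduces plaque formation by 50%.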

Data set [9] relates to Human alphaherpesvirus 3. In words: Antiviral activity against Varicella-zoster virus OKA. It is filed as functional. The note with it: strain Oka vaccine. The method in brief: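 Confluent cell monolayers were infected with 10 or 100 PFU of VZV in the presence of serial compound dilutions. Plaque formation was recorded once untreated infected controls reached completion. EC50 was the concentration that reduced plaque formation by 50%.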

The subject of data set [10] is Human alphaherpesvirus 2. In words: Antiviral activity against Herpes simplex virus type 2 Lyons. It is filed as functional, organism-based. The method in brief: as §2
For data set [11], the system named is Human alphaherpesvirus 2. In words: Antiviral activity against Herpes simplex virus type 2 G. To be noted: strain G. It is filed as functional, organism-based. A digest of the protocol: as §2
Data set [12] has as its system Human alphaherpesvirus 1. In words: Antiviral activity against thymidine kinase deficient acyclovir-resistant Herpes simplex virus type 1 KOS. Format: functional, organism-based.
The subject of data set [13] is Human alphaherpesvirus 1. In words: Antiviral activity against Herpes simplex virus type 1 KOS. Format: functional, organism-based. The method in brief:
as §2

The subject of another data set is HEL. In words: Cytotoxicity against HEL. To be noted: human. Format: cell-based.
Data set [14] concerns Human betaherpesvirus 5. Nature of the data set: Antiviral actiivty against Human herpesvirus 5 Davis infected in HEL assessed as reduction of virus-induced plaque formation. Format: functional, organism-based. The note with it: Human betaherpesvirus 5, Davis. A digest of the protocol: (§4)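 HCMV strains AD-169 and Davis were tested on confluent human embryonic lung fibroblast monolayers infected with 100 PFU in the presence of serial compound concentrations. Plaques were counted once formation was complete in untreated infected controls. EC50 is the concentration that cuts plaque formation by 50%.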

The subject of data set [15] is Human betaherpesvirus 5. In words: Antiviral actiivty against Human herpesvirus 5 AD169 infected in HEL assessed as reduction of virus-induced plaque formation. The note with it: Human betaherpesvirus 5, AD169. It is filed as functional, organism-based. A digest of the protocol: as §4
Data set [16] in a line: Cytotoxicity against HEL assessed as minimum cytotoxic concentration required to cause microscopically detectable alteration in cell morphology. Format: cell-based. The note with it: human, HEL cells.

For orientation: CC50 means the concentration at which the toxic effect on the cells reaches its halfway point. What is called EC50 is the concentration that produces a half-maximal response. Take `N#Cc1ccc(OCCCCCn2ccc(=O)[nH]c2=O)cc1`: the result (in data set [1]; in data set [2]; with Feline coronavirus; in the data set on Sindbis virus; in the data set on Punta Toro virus; in the data set with Influenza B virus) was inactive. Also, the result (in data set [3]; in the data set with Influenza A virus [4]; in the data set on Human respirovirus 3; in the data set on Influenza A virus [5]; with Coxsackievirus B4; in data set [6]) was inactive. Further, the outcome (in [7]; with Vaccinia virus; in the data set with Human alphaherpesvirus 3 [8]; with Human alphaherpesvirus 3 [9]; in the data set with Human alphaherpesvirus 2 [10]; in the data set on Human alphaherpesvirus 2 [11]) was inactive. Further, the result with Human alphaherpesvirus 1 [12] and in the data set on Human alphaherpesvirus 1 [13] was inactive. The CC50 in the data set with HEL turned out to be 100 µM. For the same molecule, the results for the EC50 in the data set on Human betaherpesvirus 5 [14] and with Human betaherpesvirus 5 [15] were 5.5 µM and 8.9 µM, respectively. Also, in data set [16], the MCC is 100 µM.
As for `Cc1cn(CCCCCOc2ccc(Br)cc2)c(=O)[nH]c1=O`, the outcome (in data set [1]; in data set [2]; in the data set on Feline coronavirus; with Sindbis virus; in the data set with Punta Toro virus; with Influenza B virus) was inactive. Moreover, the result (in data set [3]; in the data set with Influenza A virus [4]; in the data set with Human respirovirus 3; in the data set on Influenza A virus [5]; with Coxsackievirus B4; in [6]) was inactive. The result (in data set [7]; in the data set with Vaccinia virus; with Human alphaherpesvirus 3 [8]; with Human alphaherpesvirus 3 [9]; in the data set on Human alphaherpesvirus 2 [10]; in the data set with Human alphaherpesvirus 2 [11]) was inactive. For the same molecule, the outcome in the data set with Human alphaherpesvirus 1 [12] and with Human alphaherpesvirus 1 [13] was inactive. This molecule came in with a CC50 with HEL greater than 100 µM. Further, the EC50 with Human betaherpesvirus 5 [14] came out at 9 µM; with Human betaherpesvirus 5 [15] it was 8.9 µM. For the same molecule, the MCC in data set [16] turned out to be 100 µM.
In the case of `Cc1ccc(OCCCCCn2ccc(=O)[nH]c2=O)cc1`, the result (in data set [1]; in [2]; with Feline coronavirus; with Sindbis virus; with Punta Toro virus; in the data set with Influenza B virus) was inactive. In addition, the result (in data set [3]; in the data set on Influenza A virus [4]; in the data set on Human respirovirus 3; with Influenza A virus [5]; in the data set with Coxsackievirus B4; in data set [6]) was inactive. Also, the outcome (in [7]; in the data set with Vaccinia virus; in the data set with Human alphaherpesvirus 3 [8]; in the data set on Human alphaherpesvirus 3 [9]; in the data set on Human alphaherpesvirus 2 [10]; in the data set with Human alphaherpesvirus 2 [11]) was inactive. For the same molecule, the result in the data set on Human alphaherpesvirus 1 [12] and in the data set with Human alphaherpesvirus 1 [13] was inactive. In addition, the CC50 with HEL was greater than 100 µM. Further, the EC50 in the data set with Human betaherpesvirus 5 [14] and in the data set on Human betaherpesvirus 5 [15] was greater than 20 µM each time. Moreover, in [16], the MCC stood at 100 µM.
As for `O=c1ccn(CCCCCOc2ccc(Br)cc2)c(=O)[nH]1`, the result (in data set [1]; in [2]; with Feline coronavirus; in the data set on Sindbis virus; with Punta Toro virus; with Influenza B virus) was inactive. The result (in data set [3]; in the data set with Influenza A virus [4]; in the data set with Human respirovirus 3; in the data set on Influenza A virus [5]; in the data set with Coxsackievirus B4; in data set [6]) was inactive. The result (in data set [7]; with Vaccinia virus; with Human alphaherpesvirus 3 [8]; in the data set on Human alphaherpesvirus 3 [9]; in the data set with Human alphaherpesvirus 2 [10]; in the data set with Human alphaherpesvirus 2 [11]) was inactive. For the same molecule, the result in the data set on Human alphaherpesvirus 1 [12] and with Human alphaherpesvirus 1 [13] was inactive. This molecule also displayed a CC50 with HEL greater than 100 µM. The results for the EC50 in the data set with Human betaherpesvirus 5 [14] and in the data set with Human betaherpesvirus 5 [15] were 12 µM and 9.4 µM, respectively. In addition, the MCC in [16] was 100 µM.
As to `Cc1cccc(OCCCCCn2ccc(=O)[nH]c2=O)c1`, the result (in data set [1]; in data set [2]; with Feline coronavirus; in the data set on Sindbis virus; in the data set with Punta Toro virus; with Influenza B virus) was inactive. Besides, the result (in data set [3]; in the data set with Influenza A virus [4]; in the data set with Human respirovirus 3; with Influenza A virus [5]; with Coxsackievirus B4; in data set [6]) was inactive. For the same molecule, the outcome (in data set [7]; in the data set on Vaccinia virus; in the data set on Human alphaherpesvirus 3 [8]; in the data set with Human alphaherpesvirus 3 [9]; with Human alphaherpesvirus 2 [10]; in the data set with Human alphaherpesvirus 2 [11]) was inactive. For the same molecule, the outcome in the data set with Human alphaherpesvirus 1 [12] and in the data set with Human alphaherpesvirus 1 [13] was inactive. This molecule had a CC50 in the data set with HEL greater than 100 µM. Besides, the EC50 with Human betaherpesvirus 5 [14] amounted to 55 µM; in the data set with Human betaherpesvirus 5 [15], 45 µM. The MCC in data set [16] is greater than 100 µM.
Regarding `O=c1ccn(CCCCCOc2ccccc2)c(=O)[nH]1`, the result (in data set [1]; in data set [2]; with Feline coronavirus; in the data set with Sindbis virus; in the data set on Punta Toro virus; in the data set with Influenza B virus) was inactive. In addition, the outcome (in data set [3]; in the data set on Influenza A virus [4]; in the data set on Human respirovirus 3; in the data set on Influenza A virus [5]; with Coxsackievirus B4; in data set [6]) was inactive. In addition, the result (in [7]; in the data set with Vaccinia virus; in the data set with Human alphaherpesvirus 3 [8]; with Human alphaherpesvirus 3 [9]; in the data set on Human alphaherpesvirus 2 [10]; in the data set on Human alphaherpesvirus 2 [11]) was inactive. Further, the result in the data set on Human alphaherpesvirus 1 [12] and with Human alphaherpesvirus 1 [13] was inactive. This molecule came in with a CC50 in the data set with HEL greater than 100 µM. The concentration for a half-maximal effect (EC50) with Human betaherpesvirus 5 [14] and with Human betaherpesvirus 5 [15] was greater than 100 µM in each case. In data set [16], the MCC was greater than 100 µM.
`O=c1[nH]c(=O)n(CCCCCOc2ccc(Br)cc2)cc1I`: the outcome (in [1]; in data set [2]; with Feline coronavirus; in the data set on Sindbis virus; in the data set with Punta Toro virus; in the data set on Influenza B virus) was inactive. In addition, the result (in [3]; with Influenza A virus [4]; in the data set on Human respirovirus 3; in the data set with Influenza A virus [5]; in the data set on Coxsackievirus B4; in data set [6]) was inactive. The result (in [7]; in the data set on Vaccinia virus; in the data set with Human alphaherpesvirus 3 [8]; in the data set on Human alphaherpesvirus 3 [9]; in the data set on Human alphaherpesvirus 2 [10]; in the data set on Human alphaherpesvirus 2 [11]) was inactive. In addition, the outcome in the data set on Human alphaherpesvirus 1 [12] and in the data set on Human alphaherpesvirus 1 [13] was inactive. Further, the CC50 in the data set on HEL was greater than 100 µM. The EC50 with Human betaherpesvirus 5 [14] was determined as 20 µM; in the data set with Human betaherpesvirus 5 [15] it was 13 µM. The MCC in data set [16] was no less than 100 µM.
